SENP7 block – blocks the human protease SENP7; Q9BQF6; recombinant SENP7, Z-RLRGG-aminoluciferin luminescence, 40 min; inhibition, % at 5 µM; 1.5% of 330,000 active;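 active = inhibition above about 50% at the single test dose, limit read from the data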;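 also: plate controls were DMSO with enzyme for no effect and no enzyme buffer wells for full effect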
Platelet DG rel – modulates dense granule release in human platelets. human platelet-rich plasma, SFLLRN dense granule ATP release, luminescence. inhibition, %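 (compounds screened at 7.5 µM in platelet-rich plasma)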. 0.22% of 300,000 active. AID 1663;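 active = mean replicate score, as percent of positive control, at or above 50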
SENP8 block-1 – SENP8 protease inhibition. Q96LD8. purified SENP8, Z-RLRGG-aminoluciferin cleavage, luminescence. inhibition, % at 10 µM. 1.2% of 330,000 active. AID 2540; in the data active = inhibition above about 50%
SENP6 inh – SENP6 protease inhibition | Q9GZR1 | Recombinant SENP6 catalytic domain, aminoluciferin luminescence | inhibition, % at 10 µM | 1.8% of 330,000 active;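 active = inhibition above about 50% at the single tested dose, limit read from the data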;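 also: plate controls were DMSO wells with enzyme for no effect and DMSO wells lacking enzyme for full effect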
Target sequence (Q9GZR1 628-1112 limits assumed): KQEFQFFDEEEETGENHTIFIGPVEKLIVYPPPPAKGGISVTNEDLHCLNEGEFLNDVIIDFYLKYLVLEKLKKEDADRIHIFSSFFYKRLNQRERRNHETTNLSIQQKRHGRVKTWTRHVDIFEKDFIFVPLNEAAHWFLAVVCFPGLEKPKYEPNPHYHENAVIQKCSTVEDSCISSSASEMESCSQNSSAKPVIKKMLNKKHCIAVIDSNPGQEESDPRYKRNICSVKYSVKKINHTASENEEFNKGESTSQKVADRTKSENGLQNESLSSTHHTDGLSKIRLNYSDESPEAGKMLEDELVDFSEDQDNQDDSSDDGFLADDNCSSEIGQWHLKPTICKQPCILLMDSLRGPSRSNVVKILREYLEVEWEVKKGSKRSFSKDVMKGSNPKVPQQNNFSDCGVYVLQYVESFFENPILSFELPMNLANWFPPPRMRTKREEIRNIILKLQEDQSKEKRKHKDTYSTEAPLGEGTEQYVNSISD
SENP1 FRET inh – SENP1 (human) catalytic domain inhibition. AID 624204. 0.21% of 360,000 active. recombinant SENP1 catalytic domain, CyPet-SUMO1-YPet FRET cleavage. inhibition, % at 10 µM. Q9P0U3;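 active = inhibition at least 30% at 10 µM, raw YFP signal under a set limit, fluorescence ratio 0.5 to 1.5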;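 also: 0% = enzyme with DMSO and 100% = no enzyme wells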
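System: Recombinant human SENP1 catalytic domain, His6-tagged | Incubation: Enzyme reaction for 50 min at room temperature, dark | Medium: Tris pH 8 with BME, BSA, NP40 and catalase | Also added: 25 nM SUMO1 FRET substrate | Compound: 10 µM single point, 0.5% DMSO | Measured by: FRET fluorescence in CFP and YFP emission channels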
SENP8 block-2 – inhibitors of human SENP8 protease; recombinant SENP8, Nedd8 substrate fluorescence; inhibition, % at 20 µM; Q96LD8; 0.64% of 360,000 active; in the data active = inhibition mostly above about 40%, no sharp cut-off; inactive = mostly below about 27%
SENP8 confirm – human SENP8 inhibition, confirmed. inhibition, % at 12.5 µM. Recombinant SENP8, Z-RLRGG-aminoluciferin luminescence, 60 min. shares compounds with SENP7 block. 40% of 6,200 active;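 active = mean inhibition across replicates above about 50%, limit read from the data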
SENP6 confirm – human SENP6 inhibition, confirmed. shares compounds with SENP7 block. recombinant SENP6, Z-RLRGG-aminoluciferin luminescence. inhibition, % at 12.5 µM. 58% of 6,200 active
SENP7 conf – human SENP7 inhibition, confirmed; AID 488917; recombinant SENP7, Z-RLRGG-aminoluciferin luminescence, 40 min; inhibition, % at 12.5 µM; shares compounds with SENP7 block; 69% of 6,200 active
Casp3 select – caspase-3 inhibition (SENP selectivity assay) | shares compounds with SENP7 block | purified caspase-3, Z-DEVD-aminoluciferin luminescence, 60 min | inhibition, % at 12.5 µM | 60% of 6,200 active;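 active = mean inhibition above about 50%, limit read from the data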;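 also: plate controls were enzyme with DMSO for no effect and wells without caspase-3 for full effect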
Target sequence (P42574 28-227 limits assumed): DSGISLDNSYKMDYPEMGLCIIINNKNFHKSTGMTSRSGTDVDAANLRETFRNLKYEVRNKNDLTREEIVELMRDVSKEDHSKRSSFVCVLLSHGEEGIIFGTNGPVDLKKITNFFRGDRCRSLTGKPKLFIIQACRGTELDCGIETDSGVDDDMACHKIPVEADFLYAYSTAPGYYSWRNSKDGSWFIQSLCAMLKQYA
SENP luc ctr – luminescence interference (SENP counter-screen) | shares compounds with SENP7 block | Pre-incubated SENP8/Z-RLRGG-aminoluciferin, luciferase luminescence interference | inhibition, % at 12.5 µM | 39% of 6,200 active | AID 488919;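 active = mean inhibition above about 50% when retested at one dose, limit read from the data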;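 also: plate controls were DMSO wells with completed reaction for no effect and substrate without enzyme for full effect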
An asterisk follows results filed as active; i = inactive; / = not tested or not shown. This is a sample that favours compounds with a hit; in the whole collection about 2.6% have one here.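 The calls were made as follows, unless noted: active = mean inhibition above about 50% in the one-dose retest (limit read from the data); inactive = the rest.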

SMILES | SENP7 block | Platelet DG rel | SENP8 block-1 | SENP6 inh | SENP1 FRET inh | SENP8 block-2 | SENP8 confirm | SENP6 confirm | SENP7 conf | Casp3 select | SENP luc ctr
Cc1ccc2nc(NC(=S)NC(=O)c3ccco3)sc2c1 | / | 0.0 | / | / | -8.3 | -6.8 | / | / | / | / | /
Cc1cc(C)nc(NC(=O)/C=C/c2cccs2)c1 | 53.9* | 22.8 | 27.6 | 34.0 | -0.8 | -6.0 | 27.9 | 28.2 | 71.5* | 55.3* | 55.1*
Cc1cccc(C)c1OCC(=O)Nc1ccc2c(c1)C(=O)NC2=O | -11.2 | -7.7 | -10.5 | -11.3 | 0.5 | -365.8 | / | / | / | / | /
Cc1ccc(O)c(N=Nc2ccccc2)n1 | 100.4* | 77.2* | 95.4* | 93.1* | 1.3 | 8.1 | 94.6* | 98.2* | 103.0* | 96.5* | 62.2*
O=C1OC2(CCCCC2)OC(=O)C1=CNc1ccc2c(c1)OCO2 | 0.6 | 1.9 | -2.0 | 0.6 | -1.2 | -58.1 | / | / | / | / | /
O=C(NC1(O)C(=O)c2ccccc2C1=O)c1ccccc1 | 62.7* | 13.5 | 65.1* | 70.2* | 2.7 | 99.1* | 75.4* | 88.6* | 81.2* | 6.9 | 9.9
O=C1CC(c2ccccc2)Oc2cc(O)ccc21 (centres undefined) | -0.7 | 1.9 | 5.5 | -10.2 | -1.1 | 15.1 | / | / | / | / | /
CCCNC(=O)N(C)C[C@H]1Oc2ncc(Br)cc2C(=O)N([C@H](C)CO)C[C@H]1C | / | / | / | / | -1.2 | 7.7 | / | / | / | / | /
COc1ccccc1Nc1cc2cc(Br)ccc2c(=O)[nH]1 | 95.7* | 2.8 | 97.4* | 98.2* | -76.3 | -178.6 | 86.2* | 97.0* | 93.6* | 86.0* | 14.1
CCOC(=O)c1csc(NC(=O)C2=COCCO2)n1 | -4.5 | -5.3 | -3.3 | -17.8 | 0.8 | 8.5 | / | / | / | / | /
O=C1CCCc2nc(N3CCc4ccccc43)ncc21 | 89.1* | -12.7 | 78.2* | 90.9* | -8.3 | -236.7 | 12.5 | 23.6 | 34.7 | 25.6 | 29.5
CC(C)OCCCNC(=O)c1ccc(CN2CCc3ccccc3C2)cc1 | 0.1 | -4.5 | -9.2 | -17.4 | 2.2 | 6.6 | / | / | / | / | /
Nc1nc(-c2cc3ccccc3o2)cs1 | 39.4 | 17.3 | 39.4 | 71.5* | 0.0 | 6.8 | 51.6* | 53.3* | 81.4* | 56.0* | 11.6
COc1ccccc1NC(=O)c1c(N=Cc2ccccc2O)cnn1C | 3.2 | 0.5 | 2.4 | 15.5 | / | / | / | / | / | / | /
COc1ccc(C(=O)N2CCCCC2c2cc(C(=O)NCc3ccc(F)cc3)no2)cc1 (centres undefined) | / | / | / | / | 1.2 | 15.9 | / | / | / | / | /
Cc1ccc(-c2cccc(CN3CCN(C4CCN(C(C)C)CC4)C(CCO)C3)c2)o1 (centres undefined) | 4.9 | 7.8 | -1.0 | 14.6 | -7.1 | 16.5 | / | / | / | / | /
C/C(=N\NC(=O)COc1ccc2ccccc2c1)c1cccs1 | -9.4 | 10.0 | -7.0 | -10.5 | 1.4 | -1.1 | / | / | / | / | /
CC(=O)C1=C(C)N(Cc2ccccc2)C(=O)N[C@H]1c1ccco1 | 4.5 | -0.3 | 3.2 | -12.3 | -0.1 | 7.8 | / | / | / | / | /
Cc1noc(C)c1C(=O)Nc1nc2ccc(S(C)(=O)=O)cc2s1 | 62.2* | 22.6 | 38.1 | 66.0* | 0.0 | -183.3 | 59.9* | 55.5* | 84.6* | 84.8* | 61.5*
COc1ccc2c(c1)CCc1c(C(=O)NCC(C)C)noc1-2 | 51.4* | -3.9 | 29.1 | 70.5* | 1.1 | 13.8 | 25.4 | 43.6 | 80.7* | 56.8* | 17.5
Cc1cc(=O)[nH]c(SCC(=O)c2ccccc2)c1C#N | 25.8 | -0.7 | 60.2* | 74.0* | -14.5 | 26.3 | 72.5* | 74.0* | 93.6* | 82.0* | 79.3*
COc1ccc(C(c2nnnn2CCc2ccccc2)N2CCN(C3CCCC3)CC2)cc1 (centres undefined) | 0.5 | -5.1 | 1.7 | -6.4 | 2.9 | 20.9 | / | / | / | / | /
Cc1nc2cc(NCc3nc4ccccc4n3Cc3ccccc3)ccc2n1C | -0.9 | 5.9 | 27.4 | 42.0 | -17.7 | -36.6 | / | / | / | / | /
COc1ccc(C(=O)Nc2ccc(N3CCCC3)cc2)cc1OC | 19.3 | 79.0* | 94.6* | 94.4* | -6.1 | -10.6 | 87.6* | 97.8* | 101.7* | 97.8* | 89.3*
CC1=NN(C(N)=S)C(=O)C1N=Nc1ccc(Cl)cc1 (centres undefined) | 76.7* | -0.4 | 86.4* | 88.5* | 3.4 | 32.9 | -1.2 | 72.2* | 35.1 | 29.8 | 14.4
SMILES | SENP7 block | Platelet DG rel | SENP8 block-1 | SENP6 inh | SENP1 FRET inh | SENP8 block-2 | SENP8 confirm | SENP6 confirm | SENP7 conf | Casp3 select | SENP luc ctr
O=C(O)c1ccccc1-c1ccccc1C(=O)Nc1ccc2c(c1)CCC2 | -4.1 | -7.3 | 1.4 | -6.0 | -0.4 | 11.0 | / | / | / | / | /
COc1ccc(NC(=O)c2sc(SCc3ccccc3)nc2N)cc1 | 15.3 | 3.5 | 0.7 | 13.6 | -1.7 | 15.5 | / | / | / | / | /
CC1(C(=O)N2CCN(Cc3ccccc3Cl)CC2)CC1(Cl)Cl (centres undefined) | -5.6 | -9.0 | -11.1 | 16.0 | 0.0 | 20.6 | / | / | / | / | /
COc1ccc(-c2ccc(NC(=O)c3ccco3)cc2)nn1 | 93.8* | 39.6 | 90.3* | 90.6* | -1.8 | -37.8 | 89.9* | 89.6* | 98.8* | 96.2* | 68.0*
CCCc1c(Cc2cccc(F)c2)ncn1Cc1cccc(-c2ccccc2)c1 | / | / | / | / | 0.3 | -10.1 | / | / | / | / | /
Cc1ccc(Cl)cc1N1CCN(S(C)(=O)=O)CC1 | 66.7* | -5.5 | -5.9 | 4.5 | 3.3 | 3.0 | 3.7 | 6.1 | 13.9 | 9.3 | 5.0
COc1ccc(NC(=O)Nc2c(C)n(C)n(-c3ccccc3)c2=O)c(OC)c1 | 0.9 | 13.0 | -12.4 | 4.8 | 2.7 | 3.4 | / | / | / | / | /
Cc1cccc(NC(=O)c2cc3c(s2)-c2c(C)cccc2OC3)n1 | 86.4* | 21.2 | 39.7 | 18.0 | -38.1 | -406.1 | 3.9 | 6.6 | 5.5 | 13.9 | 10.8
O=C(CNc1ccc(Br)cc1)c1ccccc1 | 32.1 | -0.2 | 47.9 | 71.4* | 0.4 | 19.3 | 9.1 | 13.9 | 20.7 | 21.3 | 12.5
Clc1ccc(OCc2cc(-c3ccccc3)no2)c(Cl)c1 | 3.0 | -4.4 | 81.5* | 83.8* | 1.2 | 5.2 | 9.6 | 17.8 | 17.7 | 48.8 | 0.8
CCCOc1cc2c(C#N)c(N3CCCC3)nc(N)c2c(N)n1 | 60.8* | -1.1 | 66.7* | 84.6* | -23.5 | i | 38.7 | 74.9* | 38.7 | / | 0.2

Compound activity: PubChem BioAssay, several laboratories
